# Assay results reported in ChEMBL document CHEMBL4000247, “Carbonic anhydrases activation with 3-amino-1H-1,2,4-triazole-1-carboxamides: Discovery of subnanomolar isoform II activators” (Bioorg Med Chem, 2017).
# Experiments:
# [1] = biological target: Carbonic anhydrase 1 (Homo sapiens) (UniProt P00915); experiment: Activation of recombinant human carbonic anhydrase 1 incubated for 15 mins prior to testing by stopped flow CO2 hydrase assay
# Summary of the method: (§1)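 CO2 hydration followed 5–10 s in stopped-flow instrument; phenol red 0.2 mM read at 557 nm; 10 mM HEPES pH 7.4, 0.1 M NaClO4 for ionic strength; saturated CO2 solutions in water at 25°C as substrate. Activator stocks 10 mM in assay buffer, diluted down to 0.01 nM; enzyme and activator preincubated 15 min at room temperature. Activation constant from competitive steady-state equation.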
# [2] = biological target: Carbonic anhydrase 2 (Homo sapiens) (UniProt P00918); experiment: Activation of recombinant human carbonic anhydrase 2 incubated for 15 mins prior to testing by stopped flow CO2 hydrase assay; summary of the method: as §1
# Carbonic anhydrase 1 (Homo sapiens), sequence (P00915 2-261 limits assumed): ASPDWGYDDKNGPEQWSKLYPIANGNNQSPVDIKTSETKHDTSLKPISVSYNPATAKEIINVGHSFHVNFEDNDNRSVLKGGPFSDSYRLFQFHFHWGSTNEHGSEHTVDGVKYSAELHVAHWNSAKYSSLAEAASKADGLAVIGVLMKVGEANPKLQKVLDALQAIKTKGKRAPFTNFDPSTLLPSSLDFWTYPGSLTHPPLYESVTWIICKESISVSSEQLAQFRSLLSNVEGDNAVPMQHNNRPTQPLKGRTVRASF
KA [1] [nM],KA [2] [nM],SMILES
11.1,65,Nc1ncn(C(=O)NCCCCCCCCNC(=O)n2cnc(N)n2)n1
987,1680,CCCCCCCCCCCCCCCCCCNC(=O)n1cnc(N)n1
123,345,CCCCCCNC(=O)n1cnc(N)n1
982,79,Nc1ncn(C(=O)NCCCCCCCCCCCCNC(=O)n2cnc(N)n2)n1
6.1,1.7,CCCCNC(=O)n1cnc(N)n1
42,14.6,Nc1ncn(C(=O)NCCCCCCNC(=O)n2cnc(N)n2)n1

# Continued, molecule first:
SMILES,KA [1] [nM],KA [2] [nM]
Cc1ccc(NC(=O)n2cnc(N)n2)cc1NC(=O)n1cnc(N)n1,4.2,826
COc1cc(-c2ccc(NC(=O)n3cnc(N)n3)c(OC)c2)ccc1NC(=O)n1cnc(N)n1,637,1680
O=C(O)c1ncn(C(=O)NCCCCCCNC(=O)n2cnc(C(=O)O)n2)n1,13.7,6700
Nc1ncn(C(=O)Nc2ccc(NC(=O)n3cnc(N)n3)cc2)n1,65,0.12
Nc1ncn(C(=O)Nc2ccc(Cc3ccc(NC(=O)n4cnc(N)n4)cc3)cc2)n1,0.94,0.05
CC1(C)CC(NC(=O)n2cnc(N)n2)CC(C)(CNC(=O)n2cnc(N)n2)C1 (stereo not drawn),993,1570
Nc1ncn(C(=O)NCCCCNC(=O)n2cnc(N)n2)n1,74,91
Nc1ncn(C(=O)Nc2ccc(-c3ccc(NC(=O)n4cnc(N)n4)cc3)cc2)n1,0.81,14.1
